Source: publication PMC6447844 (Cancer Science, 2019)
Like-named read-outs stand apart in the source and are kept apart here.

How the values were obtained:
[1] = Plasma pharmacokinetics of capmatinib; assay type: in vivo, human; settings: for AUC / Cmax: 400 mg, 400 mg b.i.d., day 15; for AUC: Mean AUCtau; for Cmax: Mean Cmax
advanced solid tumors = assay: Tumor assessment by CT/MRI according to RECIST version 1.1; assay type: in vivo, human; settings: investigator assessed; eight of 44 patients
[2] = tested on: MET-dependent (amplified/autocrine) tumor models; settings: at tolerable doses; cited from earlier work
[3] = study CINC280X2103; ref data on file; cited from earlier work
MET = settings: read-out: IC50 (MET, biochemical); cited from earlier work
[4] = tested on: Japanese patients with advanced solid tumors; assay: Safety assessment; assay type: in vivo, human
Summary of the method: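 Patients took oral test compound daily (capsule or tablet, q.d. or b.i.d.) in 28-day cycles until progression, intolerable toxicity or withdrawal. AEs graded by CTCAE v4.0, alongside regular laboratory tests, physical examination, vital signs, weight and periodic ECG. Safety set: patients with at least one dose and at least one valid postbaseline safety assessment.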

[5] = tested on: MET kinase versus other kinases (panel of 57 human kinases); settings: cited from earlier work
[6] = tested on: Japanese patients with advanced solid tumors; assay type: in vivo, human; settings: for DLT event: one patient
Summary of the method: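 Open-label phase I at two Japanese centres; oral test compound given q.d. or b.i.d. as capsule or tablet in 28-day cycles, escalated by a 2-parameter Bayesian logistic regression model with overdose control. DLT: grade 3 or 4 AE or abnormal laboratory value (CTCAE v4.0), not attributed to disease, intercurrent illness or co-medication, within the first 28 days. MTD: highest dose not expected to cause DLT in >33% of patients.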

[7] = human, plasma, oral, capsule group
[8] = human, plasma, oral, tablet group
[9] = regardless of relationship, all patients, n = 44
[10] = regardless of study drug relationship, all patients

Q: For `CNC(=O)c1ccc(-c2cnc3ncc(Cc4ccc5ncccc5c4)n3n2)cc1F` [capmatinib], which “Median Tmax” value ([1]; day 15, tablet) is on record?
A: Its value is 1.0 h.

Q: What about the Tmax ([1]; human, plasma, oral) of the same compound?
A: Its Tmax is 1 h.

Q: What about the AUC [1, 7] of the same compound?
A: The AUC was 11000 ng·h/mL.

Q: And the AUC [1, 8]?
A: Its AUC is 31400 ng·h/mL.

Q: What about the Cmax [1, 7] of the same compound?
A: The Cmax was 1980 ng/mL.

Q: What about the Cmax [1, 8] of the same compound?
A: Its Cmax is 7570 ng/mL.

Q: What about the Steady state achieved ([1]; pre-dose concentrations generally stable after day 15) of the same compound?
A: The Steady state achieved was no more than 15 days.

Q: What about the “Best overall response of SD” value (advanced solid tumors) of the same compound?
A: The value was 18.2%.

Q: What about the “Effect on MET-dependent tumor models” value [2] of the same compound?
A: The value was “causes regression”.

Q: And the “Cmax geometric mean ratio (tablet vs capsule)” value [3]?
A: Its value is 3.0.

Q: What about the IC50 (MET) of the same compound?
A: Its IC50 is 0.13 nM.

Q: What about the “Patients with one or more dose interruptions” value ([4]; 21 patients) of the same compound?
A: Its value is 47.7%.

Q: And the “AE requiring dose adjustment and/or interruption” value ([4]; 26 of 44 patients)?
A: Its value is 59.1%.

Q: What about the Overall tolerability ([4]; Japanese patients, overall) of the same compound?
A: The Overall tolerability was “well tolerated”.

Q: What about the “Changes in vital signs and ECG intervals” value ([4]; all patients) of the same compound?
A: The value was “no clinically meaningful changes or trends”.

Q: And the “Colitis ulcerative, grade 3/4 suspected to be drug-related” value ([4]; all patients)?
A: Its value is 1 n.

Q: What about the “Decreased appetite requiring dose adjustment and/or interruption” value ([4]; all patients) of the same compound?
A: Its value is 6.8%.

Q: What about the “Decreased appetite, suspected to be drug-related” value ([4]; all patients) of the same compound?
A: The value was 29.5%.

Q: And the “Depression, grade 3/4 suspected to be drug-related” value ([4]; all patients)?
A: The value was 1 n.

Q: What about the “Diarrhea, suspected to be drug-related” value ([4]; all patients) of the same compound?
A: The value was 20.5%.

Q: What about the “Hypophosphatemia, grade 3/4 suspected to be drug-related” value ([4]; all patients) of the same compound?
A: The value was 1 n.

Q: And the “Increased ALT and AST, grade 3/4 suspected to be drug-related” value ([4]; all patients)?
A: Its value is 1 n.

Q: And the “Increased GGT, grade 3/4 suspected to be drug-related” value ([4]; all patients)?
A: Its value is 1 n.

Q: And the “Increased blood creatinine requiring dose adjustment and/or interruption” value ([4]; all patients)?
A: The value was 20.5%.

Q: What about the “Increased blood creatinine, suspected to be drug-related” value ([4]; all patients) of the same compound?
A: The value was 45.5%.

Q: What about the “Lung infection, grade 3/4 suspected to be drug-related” value ([4]; all patients) of the same compound?
A: The value was 1 n.

Q: What about the “Nausea requiring dose adjustment and/or interruption” value ([4]; all patients) of the same compound?
A: Its value is 13.6%.

Q: And the “Nausea, suspected to be drug-related” value ([4]; all patients)?
A: Its value is 31.8%.

Q: And the “On-treatment deaths (within 28 days after discontinuation)” value ([4]; all patients)?
A: Its value is “No on‐treatment deaths”.

Q: And the “Patients experiencing one or more AE” value ([4]; all patients)?
A: Its value is 95.5%.

Q: And the “QTcB increase from baseline of more than 30 ms” value ([4]; all patients)?
A: Its value is “three”.

Q: And the “Treatment-emergent prolongation of QTcB of more than 450 ms” value ([4]; all patients)?
A: Its value is “three”.

Q: What about the “Treatment-emergent prolongation of QTcB of more than 480 ms” value ([4]; all patients) of the same compound?
A: Its value is “one”.

Q: What about the “Vomiting requiring dose adjustment and/or interruption” value ([4]; all patients) of the same compound?
A: The value was 6.8%.

Q: And the “Vomiting, suspected to be drug-related” value ([4]; all patients)?
A: The value was 29.5%.

Q: What about the “AE leading to discontinuation” value ([4]; all patients, n = 44) of the same compound?
A: The value was 4 (9.1) n (%).

Q: What about the “AE requiring dose interruption and/or reduction” value ([4]; all patients, n = 44) of the same compound?
A: Its value is 26 (59.1) n (%).

Q: What about the “AE requiring dose interruption and/or reduction, Suspected to be drug-related” value ([4]; all patients, n = 44) of the same compound?
A: The value was 17 (38.6) n (%).

Q: And the “All deaths (incl. more than 28 days after discontinuation)” value ([4]; all patients, n = 44)?
A: Its value is 1 (2.3) n (%).

Q: And the “On-treatment deaths (up to 28 d after discontinuation)” value ([4]; all patients, n = 44)?
A: The value was 0 n (%).

Q: And the “Patients experiencing ≥1 AE, Suspected to be drug-related” value ([4]; all patients, n = 44)?
A: Its value is 37 (84.1) n (%).

Q: What about the SAE ([4]; all patients, n = 44) of the same compound?
A: Its SAE is 7 (15.9) n (%).

Q: And the “SAE, Suspected to be drug-related” value ([4]; all patients, n = 44)?
A: Its value is 2 (4.5) n (%).

Q: And the “Total number of patients experiencing ≥1 AE” value ([4]; all patients, n = 44)?
A: Its value is 42 (95.5) n (%).

Q: What about the “Discontinuation due to AE (all grades)” value ([4]; four of 44 patients) of the same compound?
A: The value was 9.1%.

Q: What about the “AE suspected to be drug-related” value ([4]; mainly grade 1/2, 37 patients) of the same compound?
A: Its value is 84.1%.

Q: And the “Patients with dose interrupted only once” value ([4]; nine patients)?
A: Its value is 20.5%.

Q: And the Tolerability ([4]; p.o. 400 mg b.i.d. in tablet formulation)?
A: The Tolerability was “well tolerated”.

Q: What about the “Anemia, All grades” value [4, 9] of the same compound?
A: The value was 7 (15.9) n (%).

Q: And the “Anemia, Grade 3/4” value [4, 9]?
A: Its value is 0 n (%).

Q: And the “Any AE, All grades” value [4, 9]?
A: Its value is 42 (95.5) n (%).

Q: And the “Any AE, Grade 3/4” value [4, 9]?
A: The value was 15 (34.1) n (%).

Q: What about the “Constipation, All grades” value [4, 9] of the same compound?
A: Its value is 7 (15.9) n (%).

Q: What about the “Constipation, Grade 3/4” value [4, 9] of the same compound?
A: The value was 0 n (%).

Q: What about the “Decreased appetite, All grades” value [4, 9] of the same compound?
A: Its value is 18 (40.9) n (%).

Q: What about the “Decreased appetite, grade 3/4” value [4, 9] of the same compound?
A: Its value is 3 (6.8) n (%).

Q: What about the “Diarrhea, All grades” value [4, 9] of the same compound?
A: Its value is 11 (25.0) n (%).

Q: What about the “Diarrhea, Grade 3/4” value [4, 9] of the same compound?
A: The value was 0 n (%).

Q: What about the “Edema peripheral, All grades” value [4, 9] of the same compound?
A: Its value is 9 (20.5) n (%).

Q: What about the “Edema peripheral, Grade 3/4” value [4, 9] of the same compound?
A: The value was 1 (2.3) n (%).

Q: And the “Fatigue, All grades” value [4, 9]?
A: Its value is 7 (15.9) n (%).

Q: What about the “Fatigue, Grade 3/4” value [4, 9] of the same compound?
A: Its value is 0 n (%).

Q: What about the “Hypoalbuminemia, All grades” value [4, 9] of the same compound?
A: The value was 10 (22.7) n (%).

Q: And the “Hypoalbuminemia, grade 3/4” value [4, 9]?
A: Its value is 2 (4.5) n (%).

Q: What about the “Increased blood creatinine, All grades” value [4, 9] of the same compound?
A: Its value is 23 (52.3) n (%).

Q: And the “Increased blood creatinine, Grade 3/4” value [4, 9]?
A: The value was 0 n (%).

Q: And the “Malaise, All grades” value [4, 9]?
A: The value was 8 (18.2) n (%).

Q: What about the “Malaise, Grade 3/4” value [4, 9] of the same compound?
A: Its value is 0 n (%).

Q: And the “Nausea, All grades” value [4, 9]?
A: Its value is 21 (47.7) n (%).

Q: And the “Nausea, Grade 3/4” value [4, 9]?
A: Its value is 0 n (%).

Q: What about the “Pyrexia, All grades” value [4, 9] of the same compound?
A: Its value is 8 (18.2) n (%).

Q: What about the “Pyrexia, Grade 3/4” value [4, 9] of the same compound?
A: The value was 0 n (%).

Q: What about the “Vomiting, All grades” value [4, 9] of the same compound?
A: The value was 17 (38.6) n (%).

Q: What about the “Vomiting, Grade 3/4” value [4, 9] of the same compound?
A: The value was 0 n (%).

Q: What about the “Grade 3/4 AE” value ([4]; regardless of study drug relationship, 15 patients) of the same compound?
A: The value was 34.1%.

Q: And the “Ascites, grade 3/4” value [4, 10]?
A: Its value is 4.5%.

Q: What about the “Decreased appetite, all grades” value [4, 10] of the same compound?
A: The value was 40.9%.

Q: What about the “Decreased appetite, grade 3/4” value [4, 10] of the same compound?
A: Its value is 6.8%.

Q: What about the “Diarrhea, all grades” value [4, 10] of the same compound?
A: Its value is 25.0%.

Q: And the “Hypoalbuminemia, all grades” value [4, 10]?
A: Its value is 22.7%.

Q: What about the “Hypoalbuminemia, grade 3/4” value [4, 10] of the same compound?
A: The value was 4.5%.

Q: And the “Hyponatremia, grade 3/4” value [4, 10]?
A: Its value is 9.1%.

Q: And the “Hypophosphatemia, grade 3/4” value [4, 10]?
A: The value was 4.5%.

Q: What about the “Increased GGT, grade 3/4” value [4, 10] of the same compound?
A: The value was 4.5%.

Q: And the “Increased blood creatinine, all grades” value [4, 10]?
A: The value was 52.3%.

Q: And the “Nausea, all grades” value [4, 10]?
A: Its value is 47.7%.

Q: What about the “Peripheral edema, all grades” value [4, 10] of the same compound?
A: The value was 20.5%.

Q: What about the “Vomiting, all grades” value [4, 10] of the same compound?
A: Its value is 38.6%.

Q: What about the “Grade 3/4 AE suspected to be drug-related” value ([4]; seven patients) of the same compound?
A: Its value is 15.9%.

Q: What about the “Patients with one dose reduction” value ([4]; three patients) of the same compound?
A: The value was 6.8%.

Q: What about the “selectivity for MET kinase versus other kinases” value [5] of the same compound?
A: The value was 10 000 fold.

Q: And the MTD ([6]; escalated up to 400 mg b.i.d. tablet and 600 mg b.i.d. capsule)?
A: The MTD was “not reached”.

Q: And the DLT event ([6]; 400 mg b.i.d. tablet)?
A: Its DLT event is “grade 3 depression”.

Q: And the DLT event ([6]; 600 mg b.i.d. capsule)?
A: The DLT event was “grade 2 suicidal ideation”.

Q: And the “Highest studied dose determined to be safe, tablet” value ([6]; tablet formulation, single agent)?
A: Its value is 400 mg b.i.d.

Q: And the “Patients permanently discontinued owing to DLT” value ([6]; two patients)?
A: Its value is 5.1%.
